Test [1] in a line: reducers of endogenous Her2 protein level, primary screen, SKBR3 breast tumor cells, AlphaScreen, ATP viability (AID 461).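 For Her2 level: lower value means less Her2 protein in the cells.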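 For viability: percent of carrier control wells set as 100% viability.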 Conditions: 18-24 h, measured here: SKBR3 viability, ATP luminescence, at 10 µM. For orientation: In Alpha technology, singlet oxygen from a donor bead excites a nearby acceptor bead.
Test [2] concerns the target Receptor tyrosine-protein kinase erbB-2 (Homo sapiens) (UniProt P04626). The test is described as above. As to conditions: 18-24 h, at 10 µM, stronger effect = lower value.
Test [3] in a line: SK-BR-3 cell growth inhibitors, pilot screen, 24 h, human (AID 572;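 active = viability at or below 10% of carrier control in both of two separate runs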;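 note: compound exposure lasted between 18 and 24 h rather than exactly 24 h; 100% = carrier-treated control wells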). Conditions: SK-BR-3 viability, CellTiter-Glo luminescence, at 10 µM, stronger effect = lower value.
Test [4] is described as follows: HUVEC growth inhibition – cell-based, human, primary screen (AID 575;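 active = viability at or below 30% in both replicate assays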;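 note: 100% = median of untreated cell wells with 0.1% DMSO on each plate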). As to conditions: HUVEC proliferation, CellTiter-Glo luminescence, 72 h; at 10 µM; stronger effect = lower value. In short, it runs like this: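 System – primary HUVEC, no more than 12 passages · Medium – Low-serum (2% FBS) EBM, supplemented · Times – 72 h exposure, 37 °C, 5% CO2, 30 min RT equilibration · Measured by – luminescent ATP assay · Read-out – % viability relative to median vehicle-well signal on each plate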

A short description of test [5]: growth inhibitors of H69AR lung tumor, primary screen, human, duplicate replicates (AID 580;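 active = viability at or under a set limit in both replicates, limit being median viability minus 3 SD, cut at about 48% in these data, passing the limit was not always enough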;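 note: 100% = mean luminescence of untreated wells and 0% = no signal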). As to conditions: H69AR lung tumor cells viability, ATP luminescence, 72 h; at 10 µM; stronger effect = lower value.
Test [6] in a line: reversal of MRP1-mediated doxorubicin resistance, pilot screen, H69AR cells, doxorubicin co-treatment (AID 601;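 active = viability loss from added drug above about 55%, and viability with drug at most 40%, in both replicates, limit read from the data, passing the limit was not always enough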). As to conditions: CellTiter-Glo, 72 h, at 10 µM; for differential viability (reversal): stronger effect = higher value.
Test [7] in a line: 384-well plate pilot, post-Golgi transport modulator project, inhibition of yeast transport mutant growth (AID 636; in the data active = inhibition above about 31%). Conditions: absorbance 615 nm, about 18 h, stronger effect = higher value.
Test [8] in a line: growth suppression of yeast trafficking mutant, preliminary HTS, modulators of trafficking downstream of Golgi apparatus project, 1536-format plate, OD 615 nm (AID 637; in the data active = inhibition above about 30%). As to conditions: yeast transport mutant growth, absorbance 615 nm, 18 h; stronger effect = higher value.
The mark [9] stands for this setting: H69AR cells + 2 uM doxorubicin, measured here: viability with 2 uM doxorubicin, stronger effect = lower value.
The mark [10] stands for this setting: H69AR cells, compound alone cytotoxicity.

The source made the active and inactive calls.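 Rule for the calls, unless noted: active = Her2 level under about 52% in both replicate screens, with viability over 70% of control (limit read from the data); inconclusive = Her2 under the limit in one screen only, or viability under 70%; inactive = Her2 level above the set limit.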

The term viability denotes a read-out of living cells in per cent, often relative to untreated cells. Broadly, the inhibition is the drop in the measured response relative to a control, in per cent.

Receptor tyrosine-protein kinase erbB-2 (Homo sapiens), sequence (P04626 whole entry, looked up): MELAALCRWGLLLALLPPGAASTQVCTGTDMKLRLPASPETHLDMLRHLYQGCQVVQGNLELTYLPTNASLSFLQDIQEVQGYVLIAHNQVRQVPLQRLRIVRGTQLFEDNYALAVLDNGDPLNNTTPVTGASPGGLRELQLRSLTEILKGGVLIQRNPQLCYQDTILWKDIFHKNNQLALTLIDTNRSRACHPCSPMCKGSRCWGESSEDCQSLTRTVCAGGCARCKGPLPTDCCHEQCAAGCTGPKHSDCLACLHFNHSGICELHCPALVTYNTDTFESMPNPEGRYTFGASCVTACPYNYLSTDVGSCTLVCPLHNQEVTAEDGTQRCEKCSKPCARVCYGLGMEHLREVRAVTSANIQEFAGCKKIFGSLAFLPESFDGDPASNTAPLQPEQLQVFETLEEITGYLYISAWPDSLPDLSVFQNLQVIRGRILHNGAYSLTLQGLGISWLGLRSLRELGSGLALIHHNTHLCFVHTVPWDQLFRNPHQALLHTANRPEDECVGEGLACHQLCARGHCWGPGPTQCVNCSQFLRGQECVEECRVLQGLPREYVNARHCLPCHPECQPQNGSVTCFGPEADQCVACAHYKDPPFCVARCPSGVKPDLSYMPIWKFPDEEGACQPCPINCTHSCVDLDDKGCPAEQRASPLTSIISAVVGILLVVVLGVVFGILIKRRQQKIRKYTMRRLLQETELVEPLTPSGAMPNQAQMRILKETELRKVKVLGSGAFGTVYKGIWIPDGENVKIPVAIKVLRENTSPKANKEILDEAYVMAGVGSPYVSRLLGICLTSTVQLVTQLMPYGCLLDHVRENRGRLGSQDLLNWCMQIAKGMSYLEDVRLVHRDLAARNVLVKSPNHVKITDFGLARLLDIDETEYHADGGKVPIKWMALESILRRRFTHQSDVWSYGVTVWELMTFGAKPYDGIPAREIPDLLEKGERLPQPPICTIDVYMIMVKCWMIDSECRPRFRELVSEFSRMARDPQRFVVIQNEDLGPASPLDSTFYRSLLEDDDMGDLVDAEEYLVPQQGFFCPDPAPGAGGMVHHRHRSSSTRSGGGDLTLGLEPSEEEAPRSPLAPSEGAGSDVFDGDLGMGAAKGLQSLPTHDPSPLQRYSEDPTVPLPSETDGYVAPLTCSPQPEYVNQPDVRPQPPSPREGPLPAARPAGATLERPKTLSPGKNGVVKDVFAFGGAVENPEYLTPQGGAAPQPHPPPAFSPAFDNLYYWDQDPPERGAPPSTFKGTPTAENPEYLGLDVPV

In the case of `COc1ccc(Cl)cc1N1CC(c2nc3ccccc3[nH]2)CC1=O` (stereo not given), the viability in test [1] is 97.5%; in test [3], 97.5% (inactive); in test [4], 98% (inactive); in test [5] it was 104% (inactive); in test [6] (setting [9]), 96.3%; in test [6] (setting [10]), 104%. Further, the Her2 level in test [2] is 104% (inactive). The differential viability (reversal) in test [6] (H69AR cells + 2 uM doxorubicin) is 7.82% (inactive). For the same compound, the values for the inhibition in test [7] and in test [8] were -3.21% (inactive) and 2.17% (inactive), respectively.
`COc1cccc(CNC(=O)C2CCN(C(=O)N(C)C)CC2)c1`: the viability was 97.5% in test [1]; 97.5% (inactive) in test [3]; 90% (inactive) in test [4]; 92.2% (inactive) in test [5]; 92.2% in test [6] (setting [9]); 92.2% in test [6] (setting [10]). In addition, the Her2 level in test [2] is 118% (inactive). For the same compound, in test [6] (H69AR cells + 2 uM doxorubicin), the differential viability (reversal) was 0.06% (inactive). The results for the inhibition in test [7] and in test [8] were -0.64% (inactive) and 11.8% (inactive), respectively.
On to `Cc1cccc(N2C(=O)CC(N3CCN(C(=O)c4ccccc4)CC3)C2=O)c1` (stereo not given), for which the viability in test [1] was 114%; in test [3], 114% (inactive); in test [4] it was 90.8% (inactive); in test [5], 96.3% (inactive); in test [6] (setting [9]) it was 83.6%; in test [6] (setting [10]), 96.3%. In test [2], the Her2 level is 104% (inactive). Further, the differential viability (reversal) in test [6] (H69AR cells + 2 uM doxorubicin) is 12.7% (inactive). Besides, the inhibition in test [7] was -5.32% (inactive); in test [8], 2.13% (inactive).
As to `Cc1nc2sc(C(c3cccc(F)c3)N3CCOCC3)c(O)n2n1` (stereo not given), the viability is 117% in test [1]; 117% (inactive) in test [3]; 90.8% (inactive) in test [4]; 94.7% (inactive) in test [5]; 87% in test [6] (setting [9]); 94.7% in test [6] (setting [10]). The Her2 level in test [2] was 93.5% (inactive). In test [6] (H69AR cells + 2 uM doxorubicin), the differential viability (reversal) is 7.72% (inactive). Besides, the results for the inhibition in test [7] and in test [8] were -4.79% (inactive) and -3.65% (inactive), respectively.
In the case of `CSCCC(NC(=O)c1ccco1)C(=O)O` (stereo not given), the viability was 97.5% in test [1]; 97.5% (inactive) in test [3]; 112% (inactive) in test [4]; 91.8% (inactive) in test [5]; 91% in test [6] (setting [9]); 91.8% in test [6] (setting [10]). The Her2 level in test [2] is 110% (inactive). Besides, the differential viability (reversal) in test [6] (H69AR cells + 2 uM doxorubicin) was 0.86% (inactive). Besides, the results for the inhibition in test [7] and in test [8] were -0.93% (inactive) and 15% (inactive), respectively.
Take `Cc1cc(C)nc(Sc2ccc3nnc(C(F)(F)C(F)(F)C(F)(F)F)n3n2)n1`: the viability in test [1] is 83.5%; in test [3], 83.5% (inactive); in test [4], 99.6% (inactive); in test [5], 102% (inactive); in test [6] (setting [9]) it was 87.6%; in test [6] (setting [10]), 102%. For the same compound, the Her2 level in test [2] is 86.5% (inactive). Besides, the differential viability (reversal) in test [6] (H69AR cells + 2 uM doxorubicin) is 14.1% (inactive). For the same compound, the figures for the inhibition in test [7] and in test [8] were -6.89% (inactive) and 3.93% (inactive), respectively.
Take `CN(C=O)CP(=O)(O)CCN1CCCC1=O`: the viability was 126% in test [1]; 126% (inactive) in test [3]; 104% (inactive) in test [4]; 99.4% (inactive) in test [5]; 92.2% in test [6] (setting [9]); 99.4% in test [6] (setting [10]). Besides, the Her2 level in test [2] is 121% (inactive). Also, the differential viability (reversal) in test [6] (H69AR cells + 2 uM doxorubicin) was 7.19% (inactive). Moreover, the inhibition in test [7] was -4.47% (inactive); in test [8] it was 0.66% (inactive).
In the case of `Cc1cccc(Cn2c(=O)n(Cc3ccco3)c(=O)c3ccccc32)c1`, the viability in test [1] is 87%; in test [3], 87% (inactive); in test [4], 100% (inactive); in test [5], 92.5% (inactive); in test [6] (setting [9]), 102%; in test [6] (setting [10]) it was 92.5%. The Her2 level in test [2] is 97.5% (inactive). In test [6] (H69AR cells + 2 uM doxorubicin), the differential viability (reversal) is -9.65% (inactive). Further, the figures for the inhibition in test [7] and in test [8] were -2.11% (inactive) and 1.15% (inactive), respectively.
`Cc1nc(NCc2ccco2)c2oc3ccccc3c2n1`: the viability is 114% in test [1]; 114% (inactive) in test [3]; 100% (inactive) in test [4]; 80.6% (inactive) in test [5]; 81.8% in test [6] (setting [9]); 80.6% in test [6] (setting [10]). Also, the Her2 level in test [2] is 87% (inactive). In test [6] (H69AR cells + 2 uM doxorubicin), the differential viability (reversal) is -1.13% (inactive). Also, the inhibition in test [7] was -6.4% (inactive); in test [8], 4.44% (inactive).
Take `CN(C(=O)COc1cc(=O)n(C)c2ccccc12)c1ccc(Br)cc1`: the viability in test [1] is 100%; in test [3], 100% (inactive); in test [4] it was 74.5% (inactive); in test [5], 82.5% (inactive); in test [6] (setting [9]), 78.3%; in test [6] (setting [10]), 82.5%. For the same compound, the Her2 level in test [2] is 104% (inactive). The differential viability (reversal) in test [6] (H69AR cells + 2 uM doxorubicin) was 4.22% (inactive). The figures for the inhibition in test [7] and in test [8] were -1.87% (inactive) and -4.1% (inactive), respectively.
As to `COc1ccc(C2c3c(-c4ccccc4O)n[nH]c3C(=O)N2CCc2ccc(OC)c(OC)c2)cc1` (stereo not given), the viability was 112% in test [1]; 112% (inactive) in test [3]; 60.3% (inactive) in test [4]; 68.5% (inactive) in test [5]; 10.6% in test [6] (setting [9]); 68.5% in test [6] (setting [10]). Further, the Her2 level in test [2] is 95.5% (inactive). In addition, in test [6] (H69AR cells + 2 uM doxorubicin), the differential viability (reversal) is 57.9% (active). Moreover, the inhibition in test [7] was -2.89% (inactive); in test [8] it was 6.94% (inactive).
For the compound `CCCn1cnc2c(c1=O)c1nc3ccccc3nc1n2Cc1ccccc1OC`, the viability in test [1] is 99%; in test [3], 99% (inactive); in test [4], 91.9% (inactive); in test [5], 86.4% (inactive); in test [6] (setting [9]), 88.2%; in test [6] (setting [10]), 86.4%. In addition, in test [2], the Her2 level was 97% (inactive). The differential viability (reversal) in test [6] (H69AR cells + 2 uM doxorubicin) was -1.82% (inactive). The values for the inhibition in test [7] and in test [8] were -7.11% (inactive) and -2.22% (inactive), respectively.
With `COCCN(C(=O)CCC(=O)Nc1ccccn1)C(C(=O)NC1CCCC1)c1ccc(OC)cc1` (stereo not given), the viability in test [1] was 106%; in test [3], 106% (inactive); in test [4] it was 94.6% (inactive); in test [5] it was 111% (inactive); in test [6] (setting [9]), 96.3%; in test [6] (setting [10]), 111%. For the same compound, the Her2 level in test [2] is 105% (inactive). Also, the differential viability (reversal) in test [6] (H69AR cells + 2 uM doxorubicin) is 14.3% (inactive). Further, the inhibition in test [7] was 2.57% (inactive); in test [8], -0.49% (inactive).
Turning to `CCOc1nc(-c2ccccc2)ccc1-c1noc(-c2cccnc2)n1`, the viability in test [1] was 76.5%; in test [3], 76.5% (inactive); in test [4], 124% (inactive); in test [5] it was 91.2% (inactive); in test [6] (setting [9]) it was 86.4%; in test [6] (setting [10]), 91.2%. Moreover, in test [2], the Her2 level was 90% (inactive). Moreover, the differential viability (reversal) in test [6] (H69AR cells + 2 uM doxorubicin) is 4.83% (inactive). For the same compound, the inhibition in test [7] was -0.26% (inactive); in test [8] it was 0.33% (inactive).

Values taken from PubChem BioAssay.
